Source: PubChem
CTSL1 counter: blocks F. hepatica cathepsin L1 in PFM18AAP counter-screen. recombinant F. hepatica cathepsin L1, Z-Leu-Arg-MCA fluorescence. inhibition, % at 5.96 µM. 300,000 compounds, 0.49% hits. AID 1906;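 active = inhibition above the mean of all tested compounds plus 3 SD, set per screening campaign, cut at about 17% in these data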;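 note: 0% = plate median of test compound wells and 100% = 1 µM Z-Phe-Ala-diazomethylketone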
aDG glyco up: increases alpha dystroglycan glycosylation. Pro5-aDG cells, alpha-DG glycosylation AlphaScreen (IIH6); 0% Pro5, 100% B10-LARGE cell signal. activation, % at 10 µM. 360,000 compounds, 0.22% hits;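 active = activation of at least 8% versus controls, or a plate z-score of at least 8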;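 note: Pro5 are CHO cells carrying HIG-tagged alpha-DG that lacks glycosylation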
PKA-R2B activ: activators of human PKA-R2B complex. P22694+P31323. PKA-R2B holoenzyme dissociation, Cy5-IP20 fluorescence polarization; R2B truncated from residue 108, S112A mutant; 0% DMSO only, 100% 113 µM cGMP. activation, % at 11.4 µM. 340,000 compounds, 0.079% hits;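 active = activation above a cutoff set at the mean over all compounds plus 3 SD, cut at about 18% in these data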;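 note: higher means more holoenzyme dissociation and a rise in polarization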
Target sequence (P31323 whole entry, looked up, other chains not shown, the tested form may be a part): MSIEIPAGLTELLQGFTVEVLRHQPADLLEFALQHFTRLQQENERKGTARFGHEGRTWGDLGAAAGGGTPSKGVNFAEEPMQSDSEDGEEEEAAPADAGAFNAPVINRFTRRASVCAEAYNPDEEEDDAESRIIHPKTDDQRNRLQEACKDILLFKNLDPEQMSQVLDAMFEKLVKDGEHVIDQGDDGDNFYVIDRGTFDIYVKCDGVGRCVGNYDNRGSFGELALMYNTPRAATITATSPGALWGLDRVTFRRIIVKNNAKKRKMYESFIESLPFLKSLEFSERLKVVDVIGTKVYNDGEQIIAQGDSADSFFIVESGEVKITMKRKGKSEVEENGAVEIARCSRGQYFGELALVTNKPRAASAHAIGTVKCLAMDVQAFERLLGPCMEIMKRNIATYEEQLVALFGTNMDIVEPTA
PKA-R1A act: activators of PKA-R1A complex; P00514+P68181; PKA-R1A dissociation, Cy5-IP20 fluorescence polarization; scaled: DMSO 0%, 113 µM cGMP 100%; activation, % at 11.4 µM; 340,000 compounds, 0.083% hits;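 active = percent activation above the mean of all tested compounds plus 3 SD, cut at about 19% in these data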;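 note: higher means more PKAc released from R1A so a rise in polarization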
UCH37 inh: inhibitors of human deubiquitinating enzyme UCH37. Q9Y5K5. purified proteasome/UCH37, Ub-AMC cleavage fluorescence. inhibition, % (concentration not given with the values). 330,000 compounds, 0.33% hits. AID 588478;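 active = mean inhibition over replicate wells above about 20%, limit read from the data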;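 note: 0% = compound-free wells with enzyme and 100% = wells lacking proteasome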
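Material: Human UCH37 enzyme supplied as purified proteasome complex | Schedule: 30 min compound-proteasome preincubation then 25 min substrate reaction, room temperature | Detection: AMC fluorescence from Ub-AMC cleavage, excitation 355 nm, emission 460 nm | Benchmarks: Wells without proteasome as full block, compound-free enzyme plus substrate as uninhibited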
* hit, by the source's call; · = not tested or not shown. Compounds with a hit are over-represented: about 0.94% of the library has one in this group of screens.

SMILES	CTSL1 counter	aDG glyco up	PKA-R2B activ	PKA-R1A act	UCH37 inh
O=C(O)CC1S/C(=N/N=C/C=C/c2ccccc2[N+](=O)[O-])NC1=O (centres undefined)	1	0	-16	1	·
Cc1ccc(OCCOc2ccc(Br)cc2C=NNC(N)=O)cc1	·	·	·	·	2
Cc1ccc(C)c(S(=O)(=O)Nc2ccc(O)c3ccccc23)c1	-1	4.3*	5	-11	3
Cc1ccc2[nH]c3c(c2c1)CN(C(=O)CN(C)CC1OCCO1)CC3	17*	0	-4	-4	2
CCOC(=O)NN=Cc1ccc(N(CC)CC)cc1O	·	·	·	·	-4
COC(=O)C(C)n1cnc2c(cnn2-c2ccc(Cl)cc2)c1=O (centres undefined)	0	1	-3	-14	30*
CC(C)NC[C@H](O)COc1cccc2[nH]ccc12	86*	0	6	-9	1
CCCN1C(=O)/C(=C2/C=Cc3ccccc3N2CC)SC1=S	1	-1	0	-8	4
Cc1nn(-c2ccccc2)c(Cl)c1C=NNc1ccc(S(=O)(=O)Nc2ccccc2C(=O)O)cc1[N+](=O)[O-]	·	·	·	·	23*
CC(C)CC(NC(=O)C(COCc1ccccc1)NC(=O)OC(C)(C)C)C(=O)NN (centres undefined)	18*	0	3	-1	-5
COc1ccc(C=NN2CCN(C)CC2)c(OC)c1OC	·	·	·	·	1
COc1ccc2oc(=N)c(C(=O)Nc3ccccc3Cl)cc2c1	20*	0	-9	1	0
CC(C)C[C@H](N)c1nnc(SCC(=O)Nc2ccc(Br)cc2)o1	91*	0	3	0	3
CCCCCOCC1CC(C/C(C)=N/NC(N)=S)C(=O)O1 (centres undefined)	18*	3	9	9	·
O=C1C(Nc2ccccc2)=C(N2CCCCC2)C(=O)c2ccccc21	50*	2	-9	-5	7
COc1ccccc1C(=O)NCC(=O)N/N=C/c1ccc([N+](=O)[O-])cc1	4	0	2	-2	·
Cc1ccc(CCNC(=O)c2cc(S(=O)(=O)N3CCOCC3)cn2C)cc1	67*	0	3	-4	5
C#CC(=O)N(c1cc(OC)ccc1OC)C(C(=O)NC1CCCC1)c1cccs1 (centres undefined)	34*	0	-13	-4	·
O[C@@H]([C@H](O)[C@H](O)CBr)[C@H](O)CBr	26*	0	-2	-4	4
COc1ccccc1-c1nnc(SCC(O)=C(C#N)c2nc3ccccc3[nH]2)n1C1CCCCC1	·	·	·	·	5
O=[N+]([O-])c1cccc(N/N=C/c2cc([N+](=O)[O-])ccc2O)c1	4	0	13	9	·
O=C(CNC(=O)c1ccccc1)OC(C(=O)Nc1cc(C(F)(F)F)ccc1Cl)c1ccccc1 (centres undefined)	28*	0	-9	0	3
Cc1ccc2nc(C)c(C(=O)NN=Cc3ccco3)cc2c1	·	·	·	·	6
O=[N+]([O-])C(=C1Nc2ccccc2N1)C(Cl)=C(Cl)Cl	20*	0	2	-4	15
COc1ccccc1NS(=O)(=O)c1ccc(Cl)c(NC(=O)C(C)N2C(=O)c3ccccc3C2=O)c1 (centres undefined)	25*	0	-4	3	2
SMILES	CTSL1 counter	aDG glyco up	PKA-R2B activ	PKA-R1A act	UCH37 inh
COc1ccccc1NC(=O)C(=NOCc1ccc(F)cc1)C(C)=O	·	·	·	·	4
CN1C(=O)/C(=C2/C=Cc3ccccc3N2CCCS(=O)(=O)O)SC1=S	7	0	8	5	24*
Cc1ccc(NC(C)C(=O)N/N=C/c2ccc([N+](=O)[O-])s2)cc1 (centres undefined)	4	5	-9	-10	·
O=C(Nc1ccc(Cl)cn1)c1cccc(S(=O)(=O)N2CCCCC2)c1	·	0	-9	1	2
CCOC(=O)c1ccc2c(c1)n(CC)c(/C=C/N(C)c1ccccc1)[n+]2CC	4	2	8	-4	24*
CC(C)NC(=O)Nc1cccc2c1O[C@H](CN(C)C(=O)NC(C)C)[C@@H](C)CN([C@H](C)CO)C2=O	·	0	1	-6	20*
Nc1nonc1-n1nnc(C(=O)NN=Cc2cccnc2)c1CSC1=NCCS1	·	·	·	·	4
O=C(Oc1cccc(C=NNc2nc(Nc3ccccc3)nc(N3CCOCC3)n2)c1)c1ccco1	·	·	·	·	6
COc1ccc(C(C(=O)NCC2CCCO2)N(C(=O)CNC(=O)c2ccco2)c2ccccc2)cc1OC (centres undefined)	-1	0	4	7	4
COc1ccccc1NC(=O)C(C(C)C)N1C(=O)c2ccccc2C1=O (centres undefined)	-1	0	-2	4	6
NC(CC(=O)Nc1cc(C(F)(F)F)ccc1Cl)=NO	·	·	·	·	1
COc1ccccc1NC1=C(N2CCCCC2)C(=O)c2ccccc2C1=O	62*	2	-9	-2	52*
Nc1nonc1-n1nnc(C(=O)NN=Cc2ccc(OCc3cccc(Cl)c3)cc2)c1CN1CCCCC1	·	·	·	·	5
CC(=O)Oc1ccc2oc(/C=C/N(C)C)c([N+](=O)[O-])c2c1	-20	2	-3	5	22*
Cc1ccc(S(=O)(=O)NN=Cc2cccs2)cc1	·	·	·	·	4
Cc1ccc(Cn2cc(C=NNc3ccc([N+](=O)[O-])cn3)c3ccccc32)cc1	·	·	·	·	10
Cc1cccc(OC(=O)NCCOC(=O)N(O)c2ccc(Cl)cc2)c1	19*	0	5	-6	3
CCC(Sc1nc(N)cc(=O)[nH]1)C(=O)NC(C(=O)OC)c1ccccc1 (centres undefined)	-4	·	·	·	32*
COc1ccc(CN2[C@@H](CC(C)=O)c3cc(C(F)(F)F)ccc3S2(=O)=O)cc1	17*	1	-1	-6	0
NC(=O)CSc1nc2scc(-c3ccco3)c2c(=O)n1-c1ccccc1	28*	0	-2	6	1
C#CC(=O)N(c1ccc(OC)cc1OC)C(C(=O)NC1CCCC1)c1cccs1 (centres undefined)	30*	0	1	-13	7
NC(=S)NN=Cc1ccc(-n2nncc2-c2ccc(Cl)cc2)cc1	·	·	·	·	6
FC(F)(F)c1nc2ccccc2nc1NN=Cc1ccccc1	·	·	·	·	0
CC(C)(CCl)C(=O)Nc1ccc(C(F)(F)F)cc1	-1	0	-4	-19	0
Cn1c(=O)c2[nH]c(N=NN3CCCCC3)nc2n(C)c1=O	·	0	4	-8	22*
